Here are results for 26 compounds from PubChem BioAssay AID623990 (Broad Institute, 2012).

What is called IC50 is the concentration that inhibits the measured activity by half.

Calls of active or inactive are those of the source.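 How the source made its calls: active means falling cell signal with fitted IC50 no higher than a set limit, twice the top tested dose; inconclusive means flat fit with toxicity between 30 and 70%, or poor fit; inactive means the rest.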

For one assay, the system named is HeLa viability, CellTiter-Glo ATP luminescence. The experiment in a line: mammalian cell viability loss in HeLa – CellTiter-Glo luminescence, dry powder, set 2, cytotoxicity control for pyoverdine/PvdQ inhibitor project, dose response (AID 623990).
Conditions: not given
Summed up:
(§1)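 System – HeLa cells · Amount – 2,500 HeLa cells per well · Medium – phenol red-free DMEM, 10% FBS · Compound dosing – 3-fold dose series · Timing – cells settled 24 h at 37 °C, then compound exposure 48 h · Measured by – CellTiter-Glo luciferase luminescence (0.5X reagent), reporting intracellular ATP · Evaluation – cell viability from luminescent signal, signal drop indicating toxicity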
A general note: Cellular ATP, detected with luciferase, serves as a proxy for viable cell number.
Turning to `N#CC(c1ccc(Cl)cc1)c1ncccc1Cl` (stereo unspecified), the IC50 is > 240 µM (inactive).

For `N#CC(c1cccc(C(F)(F)F)n1)c1ccc(Cl)cc1F` (stereo unspecified), the IC50 is > 240 µM (inactive).

On to `CCCCC(c1ccc(Cl)cc1)c1nn[nH]n1` (stereo unspecified), for which the IC50 was > 240 µM (inactive).

Turning to `CN(C)CCCC(C#N)c1ccc(F)cc1` (stereo unspecified), the IC50 is > 240 µM (inactive).

Consider `COCCC(C#N)c1ccc(Cl)cc1` (stereo unspecified), for which the IC50 was 62.2 µM.

On to `N#CC(c1cccc(Cl)n1)c1ccc(Cl)cc1F` (stereo unspecified), for which the IC50 is 111 µM.

Tested on in the next assay: not listed separately
Described as above. Particulars: HeLa viability, CellTiter-Glo ATP luminescence; at 120 µM (top of the series). The method, boiled down:
as §1
In the case of `COCCOCCC(C#N)c1ccc(Cl)cc1` (stereo unspecified), the activity change, negative = toxicity was -0.038% (inactive).

On to `CCCCC(C#N)c1ccc(F)cn1` (stereo unspecified), for which the activity change, negative = toxicity was 7.3% (inactive).

Turning to `CCCCC(C#N)c1ccc(F)cc1` (stereo unspecified), the activity change, negative = toxicity is 5.81% (inactive).

In the case of `N#CC(c1ccc(Cl)cc1)c1cccc(C(F)(F)F)n1` (stereo unspecified), the activity change, negative = toxicity is 10.3% (inactive).

Regarding `CN(C)CCCC(C#N)c1ccc(Cl)cc1` (stereo unspecified), the activity change, negative = toxicity was 23.3% (inactive).

`N#CC(c1ccc(C(F)(F)F)c(Cl)n1)c1ccccc1OC(F)(F)F` (stereo unspecified): the activity change, negative = toxicity is 5.17% (inactive).

`CCCCC(C#N)c1ccccn1` (stereo unspecified): the activity change, negative = toxicity was 2.12% (inactive).

As to `N#CC(c1ccc(Cl)cc1)c1ccccn1` (stereo unspecified), the activity change, negative = toxicity is 5.57% (inactive).

`CCCCC(C#N)c1ccc(Cl)cc1` (stereo unspecified): the activity change, negative = toxicity is 13.5% (inactive).

Consider `COCCNC(C#N)c1ccc(Cl)cc1` (stereo unspecified), for which the activity change, negative = toxicity was 4.87% (inactive).

Take `N#CC(c1ccc(F)cc1)c1cccc(Cl)n1` (stereo unspecified): the activity change, negative = toxicity was -3.39% (inactive).

`Clc1ccc(C(c2cccc(Cl)n2)c2nn[nH]n2)cc1` (stereo unspecified): the activity change, negative = toxicity was 8.71% (inactive).

With `COCCC(C#N)c1ccc(F)cc1` (stereo unspecified), the activity change, negative = toxicity was 6.44% (inactive).

For `N#CC(c1ccc(F)cc1)c1cccc(C(F)(F)F)n1` (stereo unspecified), the activity change, negative = toxicity is 13.5% (inactive).

Take `N#CC(c1ccc(Cl)cc1)N1CCCC1` (stereo unspecified): the activity change, negative = toxicity was 30.4% (inactive).

For the compound `N#Cc1cccc(C(C#N)c2ccc(F)cc2)n1` (stereo unspecified), the activity change, negative = toxicity was 4.63% (inactive).

On to `N#CC1c2ccc(Cl)cc2CCc2cccnc21` (stereo unspecified), for which the activity change, negative = toxicity was 2.14% (inactive).

For the compound `N#CC(c1ccc(Cl)cc1)c1cccc(Cl)n1` (stereo unspecified), the activity change, negative = toxicity is 12.2% (inactive).

In the case of `COCCOCCC(C#N)c1ccc(F)cc1` (stereo unspecified), the activity change, negative = toxicity was 3.67% (inactive).

Consider `CCCCC(C#N)c1ccc(Cl)cn1` (stereo unspecified), for which the activity change, negative = toxicity is 27.3% (inactive).
